Laboratory results published in ChEMBL document CHEMBL2150858 (J Med Chem, 2011).

How the values were obtained:
[1] = target: Macrophage metalloelastase (Homo sapiens, UniProt P39900); experiment: Inhibition of MMP12
Collagenase 3 = Collagenase 3 (Homo sapiens, UniProt P45452); experiment: Inhibition of MMP13
[2] = target: T1, 72 kDa type IV collagenase (Homo sapiens, UniProt P08253); experiment: Inhibition of MMP2
Summary of the method: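 Fluorogenic substrate assay on MMP-2 (5 ng/mL enzyme solution) in TNC buffer (50 mM Tris-HCl pH 7.5, 150 mM NaCl, 10 mM CaCl2, 0.05% Brij-35). Enzyme preincubated with compound for 10 min at 37 °C, then substrate solution (10 μM) added. Fluorescence read at ex 328/em 393 nm after 3 h at 37 °C. An enzyme-free blank was subtracted; batimastat served as positive control and 1% DMSO as negative.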

[3] = target: Serine/threonine-protein kinase pim-1 (Homo sapiens, UniProt P11309); experiment: Inhibition of human recombinant PIM1 using [gamma-32P] ATP after 30 mins by scintillation counting
Summary of the method: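 Human recombinant Pim1 was run with histone H1 substrate under the CDK1/CDK5 conditions: 15 μM [γ-32P]ATP at 30 °C for 30 min. Phosphocellulose filter binding and scintillation counting followed. Activity was expressed as % of maximal after blank subtraction, with DMSO controls.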

[4] = target: Dual specificity tyrosine-phosphorylation-regulated kinase 1A (Rattus norvegicus, UniProt Q63470); experiment: Inhibition of rat recombinant GST-fused DYRK1A expressed in Escherichia coli using [gamma-32P] ATP after 30 mins by scintillation counting
Summary of the method: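 DYRK1A purified by glutathione-agarose affinity chromatography. Product captured on P81 phosphocellulose and washed in phosphoric acid. Blank subtracted; activity expressed as % of uninhibited.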

[5] = target: Matrix metalloproteinase-14 (Homo sapiens, UniProt P50281); experiment: Inhibition of MMP14 using MOCAc-Pro-Leu-Gly-Leu-A2pr(Dnp)-Ala-Arg- NH2 as substrate preincubated for 10 mins measured after 3 hrs by fluorescence assay
Summary of the method: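 Fluorogenic MMP assay (modified Knight method) in TNC buffer: 50 mM Tris-HCl pH 7.5, 150 mM NaCl, 10 mM CaCl2, 0.05% Brij-35. Enzyme stock was 5 ng/mL for MMP-2 and 40 ng/mL for MT1-MMP, preincubated with sample 10 min at 37 °C. Substrate solution at 10 μM was added, then incubated 3 h at 37 °C. Fluorescence read at ex 328/em 393 nm; a no-enzyme blank was subtracted. Controls were batimastat and 1% DMSO.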

[6] = target: Matrix metalloproteinase-9 (Homo sapiens, UniProt P14780); experiment: Inhibition of MMP9
[7] = target: T1, 72 kDa type IV collagenase; experiment: Inhibition of human recombinant MMP2 using MOCAc-Pro-Leu-Gly-Leu-A2pr(Dnp)-Ala-Arg- NH2 as substrate preincubated for 10 mins measured after 3 hrs by fluorescence assay
Summary of the method: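 Fluorogenic MMP-2 inhibition in TNC buffer (50 mM Tris-HCl pH 7.5, 150 mM NaCl, 10 mM CaCl2, 0.02% NaN3, 0.05% Brij-35). Enzyme stock 5 ng/mL preincubated with compound 10 min at 37 °C. Reaction started with substrate solution (10 μM), incubated 3 h at 37 °C. Read at ex 328/em 393 nm. No-enzyme blank subtracted. Batimastat positive control; 1% DMSO negative control.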

Neutrophil collagenase = Neutrophil collagenase (Homo sapiens, UniProt P22894); experiment: Inhibition of MMP8
[8] = target: Casein kinase I isoform alpha (Sus scrofa, UniProt O19175); experiment: Inhibition of porcine brain CK1 using RRKHAAIGpSAYSITA as substrate
Interstitial collagenase = Interstitial collagenase (Homo sapiens, UniProt P03956); experiment: Inhibition of MMP1
Chain of Interstitial collagenase (P03956 whole entry): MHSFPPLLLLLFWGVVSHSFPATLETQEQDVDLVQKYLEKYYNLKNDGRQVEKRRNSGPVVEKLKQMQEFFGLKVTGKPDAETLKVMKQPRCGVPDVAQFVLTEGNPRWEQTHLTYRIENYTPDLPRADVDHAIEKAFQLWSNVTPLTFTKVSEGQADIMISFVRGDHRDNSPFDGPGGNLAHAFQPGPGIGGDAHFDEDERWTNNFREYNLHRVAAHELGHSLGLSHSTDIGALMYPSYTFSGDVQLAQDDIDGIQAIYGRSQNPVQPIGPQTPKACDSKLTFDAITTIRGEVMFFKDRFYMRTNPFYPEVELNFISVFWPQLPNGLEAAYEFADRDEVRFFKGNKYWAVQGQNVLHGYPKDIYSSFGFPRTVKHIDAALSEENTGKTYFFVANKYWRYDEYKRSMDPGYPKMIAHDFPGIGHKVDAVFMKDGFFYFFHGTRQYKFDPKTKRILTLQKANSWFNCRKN

T1 sequence (P08253 whole entry): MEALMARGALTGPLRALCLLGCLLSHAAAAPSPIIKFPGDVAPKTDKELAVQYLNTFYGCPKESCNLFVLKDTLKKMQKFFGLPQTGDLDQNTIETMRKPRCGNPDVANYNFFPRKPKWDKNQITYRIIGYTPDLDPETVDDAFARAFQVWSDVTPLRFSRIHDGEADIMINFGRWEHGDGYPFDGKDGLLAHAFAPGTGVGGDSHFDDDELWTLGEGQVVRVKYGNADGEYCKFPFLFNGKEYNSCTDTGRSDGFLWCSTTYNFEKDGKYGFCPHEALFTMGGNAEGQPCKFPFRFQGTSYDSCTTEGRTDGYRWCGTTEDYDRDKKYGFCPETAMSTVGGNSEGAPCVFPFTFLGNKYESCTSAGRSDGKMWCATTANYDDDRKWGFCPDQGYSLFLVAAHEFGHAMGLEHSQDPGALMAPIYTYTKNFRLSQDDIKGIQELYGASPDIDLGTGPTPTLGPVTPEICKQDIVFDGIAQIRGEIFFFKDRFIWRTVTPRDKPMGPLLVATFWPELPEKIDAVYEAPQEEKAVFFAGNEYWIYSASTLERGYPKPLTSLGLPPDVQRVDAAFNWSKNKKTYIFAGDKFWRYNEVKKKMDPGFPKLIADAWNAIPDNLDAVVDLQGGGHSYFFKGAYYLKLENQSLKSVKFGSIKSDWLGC
Chain of Macrophage metalloelastase (P39900 whole entry): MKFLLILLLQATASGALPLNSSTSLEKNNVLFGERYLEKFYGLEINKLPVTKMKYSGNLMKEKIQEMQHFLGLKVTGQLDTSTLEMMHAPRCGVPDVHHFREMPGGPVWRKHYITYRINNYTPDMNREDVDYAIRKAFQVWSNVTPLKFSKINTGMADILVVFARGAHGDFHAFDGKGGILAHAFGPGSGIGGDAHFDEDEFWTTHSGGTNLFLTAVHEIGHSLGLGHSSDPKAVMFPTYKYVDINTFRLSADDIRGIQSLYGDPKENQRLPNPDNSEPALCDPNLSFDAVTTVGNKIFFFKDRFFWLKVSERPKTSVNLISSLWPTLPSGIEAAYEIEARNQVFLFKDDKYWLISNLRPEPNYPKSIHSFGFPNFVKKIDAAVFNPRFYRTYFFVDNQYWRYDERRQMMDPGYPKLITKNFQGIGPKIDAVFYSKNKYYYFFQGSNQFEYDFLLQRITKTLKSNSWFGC
Chain of Serine/threonine-protein kinase pim-1 (P11309 whole entry): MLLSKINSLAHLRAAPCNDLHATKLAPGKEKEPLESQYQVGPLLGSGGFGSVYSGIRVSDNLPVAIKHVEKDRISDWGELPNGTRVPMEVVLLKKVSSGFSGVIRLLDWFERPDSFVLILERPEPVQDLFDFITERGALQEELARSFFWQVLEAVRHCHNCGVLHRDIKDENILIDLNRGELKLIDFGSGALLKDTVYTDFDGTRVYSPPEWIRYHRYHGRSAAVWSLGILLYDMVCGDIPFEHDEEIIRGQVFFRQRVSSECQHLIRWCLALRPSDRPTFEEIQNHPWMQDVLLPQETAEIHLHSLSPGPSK
Chain of Neutrophil collagenase (P22894 whole entry, canonical isoform): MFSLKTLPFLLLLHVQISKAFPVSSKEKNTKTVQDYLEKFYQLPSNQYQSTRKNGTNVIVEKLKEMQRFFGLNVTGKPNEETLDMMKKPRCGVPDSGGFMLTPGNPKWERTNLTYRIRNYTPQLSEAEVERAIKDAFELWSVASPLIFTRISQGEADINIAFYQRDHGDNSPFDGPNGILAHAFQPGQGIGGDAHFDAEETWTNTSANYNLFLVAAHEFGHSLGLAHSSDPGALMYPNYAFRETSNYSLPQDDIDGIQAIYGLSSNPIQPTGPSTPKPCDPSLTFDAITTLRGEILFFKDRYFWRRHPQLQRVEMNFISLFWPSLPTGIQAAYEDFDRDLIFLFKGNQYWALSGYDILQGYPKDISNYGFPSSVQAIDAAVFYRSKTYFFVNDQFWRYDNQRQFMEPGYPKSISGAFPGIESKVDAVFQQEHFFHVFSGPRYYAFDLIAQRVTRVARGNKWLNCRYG
Chain of Matrix metalloproteinase-9 (P14780 whole entry): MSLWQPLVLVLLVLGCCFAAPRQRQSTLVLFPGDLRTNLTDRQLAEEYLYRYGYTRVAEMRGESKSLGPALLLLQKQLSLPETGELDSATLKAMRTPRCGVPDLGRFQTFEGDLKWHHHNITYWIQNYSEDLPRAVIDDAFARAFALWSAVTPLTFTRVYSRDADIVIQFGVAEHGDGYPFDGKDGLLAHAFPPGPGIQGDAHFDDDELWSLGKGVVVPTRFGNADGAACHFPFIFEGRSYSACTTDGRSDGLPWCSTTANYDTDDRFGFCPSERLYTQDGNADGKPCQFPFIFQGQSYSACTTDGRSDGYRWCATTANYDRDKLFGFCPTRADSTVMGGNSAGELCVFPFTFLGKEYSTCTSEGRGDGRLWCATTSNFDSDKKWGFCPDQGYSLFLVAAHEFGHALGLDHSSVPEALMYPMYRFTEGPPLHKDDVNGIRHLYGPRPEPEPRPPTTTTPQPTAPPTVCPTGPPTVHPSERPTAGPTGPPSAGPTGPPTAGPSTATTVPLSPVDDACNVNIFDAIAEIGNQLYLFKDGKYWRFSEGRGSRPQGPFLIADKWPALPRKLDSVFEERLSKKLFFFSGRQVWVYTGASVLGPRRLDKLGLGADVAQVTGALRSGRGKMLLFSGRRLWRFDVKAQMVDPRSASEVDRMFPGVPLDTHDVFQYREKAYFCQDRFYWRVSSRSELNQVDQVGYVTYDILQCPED
Chain of Casein kinase I isoform alpha (O19175 whole entry, canonical isoform): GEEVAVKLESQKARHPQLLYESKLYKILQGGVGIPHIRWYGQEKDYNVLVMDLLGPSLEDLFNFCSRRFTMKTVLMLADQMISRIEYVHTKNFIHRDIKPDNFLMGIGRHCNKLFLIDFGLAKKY

IC50 [1]: 924 nM | IC50 (Collagenase 3): 1320 nM | IC50 [2]: 3.36 µM | IC50 [3]: 10 µM | IC50 [4]: 30 µM | IC50 [5]: 560 nM | IC50 [6]: 2210 nM | IC50 [7]: 4.76 µM | IC50 (Neutrophil collagenase): 1090 nM | IC50 [8]: 50 µM | IC50 (Interstitial collagenase): 5.6 µM
SMILES: Nc1nc2c(-c3cc(Br)c(Br)[nH]3)nccc2[nH]1 [AGELADINE A]
